From ChEMBL document CHEMBL1138476 (J Med Chem, 2009)
In brackets after ≈: the same amount, converted by molar mass.

Legend:
[1] = AUC (0 to infinity) in chimpanzee at 0.5 mg/kg, iv; assay type: ADME, organism-based, Pan troglodytes; parameters: time infinity, dose 0.5 mg/kg, route intravenous; conditions: plasma
Summary of the method: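 Chimpanzee PK. Oral: 1 mg/kg in two alert animals, given as a 1 mg/mL suspension in 50–50 (v/v) 0.5% methylcellulose/Tang orange juice with 1% Tween-80. IV: 0.5 mg/kg in one animal in 10% DMAC, 70% propylene glycol and deionized water, infused over 10 min (0.2 mL/kg). EDTA blood was taken predose and at 2–96 h; iv sampling added 6, 15 and 30 min.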

[2] = system: Canis familiaris; assay: Effect on respiratory function in spontaneously breathing mongrel dog assessed as change in heart rate at 5 mg/kg after intravenous infusion for 60 mins (RVb= -0.9+/-5.8 %); assay type: functional, Canis lupus familiaris
[3] = system: Canis familiaris; assay: Effect on respiratory function in spontaneously breathing mongrel dog assessed as change in mean arterial pressure at 5 mg/kg after intravenous infusion for 30 mins (RVb= 4.0+/-3.0 %); assay type: functional, Canis lupus familiaris, Artery
[4] = system: Rattus norvegicus; assay: Toxicity in rat assessed as time spent on rotarod at 30 mg/kg, po after 1 hr by rotarod test; assay type: organism-based; parameters: dose 30 mg/kg, route oral; conditions: in vivo
Summary of the method: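 Rats, n = 8 per dose, dosed po in 0.25% Methocel 1 h before testing, at 0, 1.0, 3.0, 10, 30 and 100 mg/kg. Read-out is time on rotorod (s), mean ± SEM, compared with the vehicle (zero-dose) group.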

[5] = system: Canis familiaris; assay: Effect on respiratory function in spontaneously breathing mongrel dog assessed as change in tidal volume at 5 mg/kg after intravenous infusion for 60 mins (RVb= 13.0+/-10.3 %); assay type: functional, Canis lupus familiaris
[6] = system: Canis familiaris; assay: Effect on respiratory function in spontaneously breathing mongrel dog assessed as change in intrapleural pressure at 5 mg/kg after intravenous infusion for 15 mins (RVb= 12.6+/-17.1 %); assay type: functional, Canis lupus familiaris
[7] = system: Canis familiaris; assay: Effect on respiratory function in spontaneously breathing mongrel dog assessed as change in tidal volume at 5 mg/kg after intravenous infusion for 15 mins (RVb= 2.2+/-4.3 %); assay type: functional, Canis lupus familiaris
[8] = system: Canis familiaris; assay: Effect on respiratory function in spontaneously breathing mongrel dog assessed as change in respiration rate at 5 mg/kg after intravenous infusion for 30 mins (RVb= -4.5+/-8.2 %); assay type: functional, Canis lupus familiaris
[9] = system: Canis familiaris; assay: Effect on respiratory function in spontaneously breathing mongrel dog assessed as change in minute volume at 5 mg/kg after intravenous infusion for 30 mins (RVb= 1.0+/-9.7 %); assay type: functional, Canis lupus familiaris
[10] = system: Canis familiaris; assay: Effect on respiratory function in spontaneously breathing mongrel dog assessed as change in peak expiratory flow at 5 mg/kg after intravenous infusion for 6 mins (RVb= 3.6+/-3.7 %); assay type: functional, Canis lupus familiaris
[11] = Plasma concentration in rat at 30 mg/kg, po after 5 hrs; assay type: ADME, organism-based; parameters: dose 30 mg/kg, route oral
Summary of the method: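 Rats (n = 9, renal function study) given 30 mg/kg po; plasma levels measured in a separate cohort dosed the same way, sampled at 1 and 5 h after dosing.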

[12] = Solubility in ethanol; assay type: physicochemical
[13] = Tmax in rat at 5 mg/kg, po; assay type: ADME, organism-based; parameters: dose 5 mg/kg, route oral; conditions: in vivo
Summary of the method: (§1)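 Rats (n = 3) dosed iv at 1 mg/kg in 10% DMAC, 70% propylene glycol and deionized water, and orally at 5 mg/kg in 0.5% methylcellulose.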

[14] = system: Rattus norvegicus; assay: Effect on acute renal function in rat assessed as change in urine chloride level per 100 gm body weight at 30 mg/kg, po (RVb= 95.3+/-11.6 mg/dl); assay type: functional
[15] = Volume of distribution at steady state in rat at 1 mg/kg, iv and 5 mg/kg, po; assay type: ADME, organism-based; conditions: in vivo, read-out: Vdss; summary of the method: as §1
[16] = Clearance in rat at 1 mg/kg, iv and 5 mg/kg, po; assay type: ADME, organism-based; conditions: in vivo
Summary of the method: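 Rats (n = 3) received 1 mg/kg iv in 10% DMAC, 70% propylene glycol and deionized water, or 5 mg/kg orally in 0.5% methylcellulose.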

[17] = system: Canis familiaris; assay: Effect on respiratory function in spontaneously breathing mongrel dog assessed as change in intrapleural pressure at 5 mg/kg after intravenous infusion for 30 mins (RVb= -90.8+/-103 %); assay type: functional, Canis lupus familiaris
[18] = system: Canis familiaris; assay: Effect on respiratory function in spontaneously breathing mongrel dog assessed as change in pulmonary compliance at 5 mg/kg after intravenous infusion for 60 mins (RVb= -4.8+/-[…]); assay type: functional, Canis lupus familiaris
[19] = system: Rattus norvegicus; assay: Ex vivo receptor occupancy of CRF receptor in rat brain at 10 mg/kg, po by [125I]sauvagine binding and autoradiography relative to control; assay type: functional
Summary of the method: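 Rats were given 0.3, 1, 3, 10 or 30 mg/kg po in 0.25% Methocel 60 min before sacrifice. Brains were removed, sectioned and frozen at −80 °C. Ex vivo CRF receptor binding gave occupancy relative to vehicle-treated rats, reported as mean ± SEM.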

[20] = system: Rattus norvegicus; assay: Effect on acute renal function in rat assessed as change in urine potassium level per 100 gm body weight at 30 mg/kg, po (RVb= 60.3+/-11.1 mg/dl); assay type: functional
[21] = system: Canis familiaris; assay: Effect on respiratory function in spontaneously breathing mongrel dog assessed as change in airway resistance at 5 mg/kg after intravenous infusion for 15 mins (RVb= 27.8+/-17.9 %); assay type: functional, Canis lupus familiaris
[22] = Elimination half life in chimpanzee at 0.5 mg/kg, iv; assay type: ADME, organism-based, Pan troglodytes; parameters: dose 0.5 mg/kg, route intravenous; conditions: in vivo, read-out: beta t1/2 (converted)
Summary of the method: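 One chimpanzee received 0.5 mg/kg iv over 10 min (0.2 mL/kg) in 10% DMAC, 70% propylene glycol and deionized water. Blood was drawn into EDTA predose and at 6, 15, 30 min and 2, 4, 6, 9, 12, 24, 36, 48, 72 and 96 h.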

[23] = Plasma concentration in spontaneously breathing dog at 5 mg/kg, iv after 6 mins; assay type: ADME, organism-based, Canis lupus familiaris; parameters: dose 5 mg/kg, route intravenous
Summary of the method: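 Spontaneously breathing, barbiturate-anesthetized mongrel dogs (n = 4) infused iv at 5.0 mg/kg over 6 min. Total pooled plasma concentrations taken at 6, 15, 30 and 60 min.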

[24] = system: Rattus norvegicus; assay: Effect on acute renal function in rat assessed as change in glucose level in urine per 100 gm body weight at 30 mg/kg, po (RVb= 9.9+/-1.9 mg/dl); assay type: functional
[25] = Elimination half life in rat at 1 mg/kg, iv and 5 mg/kg, po; assay type: ADME, organism-based; conditions: in vivo, read-out: beta t1/2 (converted)
Summary of the method: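 Rats (n = 3) were dosed at 1 mg/kg iv in 10% DMAC, 70% propylene glycol and deionized water, and at 5 mg/kg po in 0.5% methylcellulose.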

CC[C@@H](C)Nc1nc(C)nc2c(-c3ccc(OC)nc3C)c(C)nn12 [PEXACERFONT]
AUC(0-inf) [1]: 11.9 µM·h | Activity [2]: -2.3% | Activity [3]: 6.2% | Time [4]: 157 s | Activity [5]: 11.5% | Activity [6]: 6.5% | Activity [7]: 4.3% | Activity [8]: -32.5% | Activity [9]: -30.8% | Activity [10]: -12.5% | concentration at 5 h [11]: 4.95 µM | solubility [12]: 300 mg/mL (≈ 881 mM) | Tmax [13]: 0.75 h | Activity [14]: 80 mmol/L | Vd [15]: 14.9 L/kg | clearance [16]: 17.9 mL/min/kg | Activity [17]: 8.6% | Activity [18]: 33.8% | Activity [19]: 69% | Activity [20]: 32.1 mg/dL | Activity [21]: 9% | half-life [22]: 30 h | concentration at 0.1 h [23]: 1.79 µM | Activity [24]: 4.4 mg/dL | half-life [25]: 13.5 h
